In the RNAGym collection of RNA variant scans (doi:10.1002/anie.201605470):

B1: Osa-1-4 twister ribozyme (parent)
chain: CCGCCUAACACUGCCAAUGCCGGUCCCAAGCCCGGAUAAAAGUGGAGGGGGCGG

Variants of: B1
Assay: self-cleavage, relative activity (ratio to wild type); higher = more cleavage; co-transcriptional
Outline: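 A DNA template for a 54-nucleotide Oryza sativa twister ribozyme was synthesised with 97 % wild-type base and 1 % of each other base at the 48 positions downstream of the cleavage site. It was transcribed in vitro for 2 h at 37 °C, allowing co-transcriptional self-cleavage, then reverse-transcribed with a template-switching oligonucleotide, PCR-amplified and deep-sequenced. Cleavage status was scored from reads with or without upstream sequence. Relative activity is fraction cleaved normalised to wild type.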

Variant	self-cleavage
A16C G48U	0.06
A16C G48A	0.06
A16C G48C	0.07
C15U G30A	0.02
C15U G30C	0.02
C15U G30U	0.03
A16C G49C	0.05
A16C G49A	0.09
A16C G49U	0.08
A16C A7G	0.17
A16C A7C	0.07
A16C A7U	0.15
C15U G23U	0.03
C15U G23A	0.06
C15U G23C	0.03
C15U G35C	0.07
C15U G35A	0.59
C15U G35U	0.35
A16C U18C	0.91
A16C U18A	0.92
A16C U18G	0.85
C15U C25U	0.08
C15U C25G	0.04
C15U C25A	0.03

Variant	self-cleavage
C15U G49C	0.04
C15U G49U	0.04
C15U G49A	0.05
C15U G42U	0.06
C15U G42C	0.06
C15U G42A	0.12
A16C A17U	0.98
A16C A17C	0.87
A16C A17G	0.9
A16G A38C	0.98
A16G A38U	1.05
A16G A38G	0.97
C15U C26U	0.08
C15U C26G	0.06
C15U C26A	0.01
C15U G50A	0.47
C15U G50C	0.23
C15U G50U	0.43
A16G A7G	0.61
A16G A7U	0.13
A16G A7C	0.08
C15G U43G	0.1
C15G U43C	0.11
C15G U43A	0.17

Variant	self-cleavage
C15U G54A	0.16
C15U G54C	0.14
C15U G54U	0.43
A16C C31G	0.1
A16C C31A	0.04
A16C C31U	0.55
A16C A36G	1.01
A16C A36U	0.99
A16C A36C	0.33
C15G G54A	0.19
C15G G54U	0.35
C15G G54C	0.16
C15U U18C	0.52
C15U U18A	0.51
C15U U18G	0.39
C15G U24A	0.07
C15G U24C	0.09
C15G U24G	0.02
C15U G45A	0.04
C15U G45C	0.04
C15U G45U	0.03
A16C A29C	0.05
A16C A29G	0.11
A16C A29U	0.07

Variant	self-cleavage
A16G A39U	0.97
A16G A39C	1.01
A16G A39G	0.9
C15G G30U	0.06
A16C G44A	0.95
A16C G44U	0.94
A16C G44C	0.97
A16C G53A	0.65
A16C G53C	0.09
A16C G53U	0.25
C15U C52A	0.26
C15U C52G	0.41
C15U C52U	0.48
A16G C15G	0.78
A16G C15U	0.45
A16G C15A	0.61
A16C C32U	0.09
A16C C32A	0.07
A16C C32G	0.12
A16C U24A	0.11
A16C U24C	0.17
A16C U24G	0.04
A16G A8U	0.5
A16G A8C	0.09

Variant	self-cleavage
A16G A8G	0.76
A16C G54A	0.86
A16C G54U	0.88
A16C G54C	0.82
A16C C33G	0.06
A16C C33U	0.55
A16C C33A	0.08
C15U C20G	0.05
C15U C20A	0.45
C15U C20U	0.54
C15U G51A	0.15
C15U G51U	0.07
C15U G51C	0.04
A16C C20G	0.12
A16C C20U	0.93
A16C C20A	0.83
C15G G53A	0.13
C15G G53C	0.05
C15G G53U	0.13
C15G U37C	0.47
C15G U37G	0.72
C15G U37A	0.45
C15G G35C	0.14
C15G G35U	0.3

Variant	self-cleavage
C15G G35A	0.38
A16C C21U	0.93
A16C C21G	0.08
A16C C21A	0.45
A16C A40G	0.54
A16C A40U	0.52
A16C A40C	0.07
A16C A46U	0.07
A16C A46C	0.06
A16C A46G	0.06
A16G A40U	0.88
A16G A40G	0.77
A16G A40C	0.11
A16C A8G	0.36
A16C A8U	0.19
A16C A8C	0.13
A16C G19C	0.13
A16C G19A	0.62
A16C G19U	0.19
C15U G48U	0.03
C15U G48C	0.05
C15U G48A	0.05
A16C G50C	0.82
A16C G50U	0.97

Variant	self-cleavage
A16C G50A	0.71
A16C C26G	0.1
A16C C26A	0.03
A16C C26U	0.76
C15U G34U	0.15
C15U G34C	0.09
C15U G34A	0.21
A16C C52U	0.98
A16C C52A	0.9
A16C C52G	0.96
C15U G53A	0.12
C15U G53U	0.1
C15U G53C	0.05
A16C A39G	0.95
A16C A39U	0.95
A16C A39C	0.89
C15U G44A	0.08
C15U G44U	0.16
C15U G44C	0.23
C15G U12C	0.1
C15G U12G	0.15
C15G U12A	0.13
A16C C25A	0.08
A16C C25G	0.1

Variant	self-cleavage
A16C C25U	0.72
C15G G44C	0.19
C15G G44A	0.12
C15G G44U	0.17
C15G G34U	0.13
C15G G34C	0.18
C15G G34A	0.27
C15U C33A	0.05
C15U C33G	0.03
C15U C33U	0.06
C15U	0.53
C15U G19U	0.46
C15U G19C	0.12
C15U G19A	1.03
A16C C15U	0.62
A16C C15G	0.54
A16C C15A	0.39
A16C C14A	0.08
A16C C14U	0.27
A16C C14G	0.29
A16C U12G	0.09
A16C U12A	0.71
A16C U12C	0.44
A16G A46C	0.15

Variant	self-cleavage
A16G A46U	0.11
A16G A46G	0.1
C15U C27U	0.08
C15U C27G	0.06
C15U C27A	0.07
C15U U43G	0.12
C15U U43C	0.09
C15U U43A	0.16
A16C G47A	0.14
A16C G47U	0.13
A16C G47C	0.05
C15G G51A	0.13
C15G G51U	0.08
C15G G51C	0.07
A16C G51U	0.35
A16C G51C	0.12
A16C G51A	0.53
C15G G45A	0.07
C15G G45U	0.04
C15G G45C	0.04
A16C G22C	0.07
A16C G22U	0.31
A16C G22A	0.76
A16C U43A	0.7

Variant	self-cleavage
A16C U43G	0.16
A16C U43C	0.33
C15U C21U	0.46
C15U C21G	0.04
C15U C21A	0.09
C15U G47A	0.06
C15U G47C	0.05
C15U G47U	0.05
C15U U37A	0.62
C15U U37G	0.76
C15U U37C	0.36
C15U C9U	0.07
C15U C9G	0.14
C15U C9A	0.05
A16C G45U	0.09
A16C G45C	0.05
A16C G45A	0.17
C15U U24A	0.04
C15U U24C	0.04
C15U U24G	0.03
A16G C14A	0.15
A16G C14U	0.64
A16G C14G	0.53
A16C G34U	0.34

Variant	self-cleavage
A16C G34C	0.23
A16C G34A	0.44
A16C A28U	0.76
A16C A28G	0.16
A16C A28C	0.83
C15U C32U	0.06
C15U C32A	0.03
C15U C32G	0.08
A16C A38C	1.01
A16C A38U	1.01
A16C A38G	0.96
C15U G22U	0.11
C15U G22C	0.03
C15U G22A	0.17
A16C U37G	0.96
A16C U37C	1.02
A16C U37A	0.84
A16G A28C	1
A16G A28G	0.6
A16G A28U	0.92
A16C C11G	0.17
A16C C11U	0.86
A16C C11A	0.58
A16G A17C	0.91

Variant	self-cleavage
A16G A17G	0.92
A16G A17U	0.94
A16C G35U	0.64
A16C G35A	0.61
A16C G35C	0.17
C15G U18G	0.37
C15G U18A	0.48
C15G U18C	0.54
C15G G47C	0.06
C15G G47U	0.09
C15G G47A	0.08
C15U C31G	0.06
C15U C31U	0.06
C15U C31A	0.03
C15G G48U	0.04
C15G G48C	0.05
C15G G48A	0.05
A16G A41U	1.05
A16G A41C	0.99
A16G A41G	0.74
C15U G13C	0.02
C15U G13U	0.02
C15U G13A	0.05
A16C C9G	0.51

Variant	self-cleavage
A16C C9A	0.5
A16C C9U	0.77
A16C A41C	0.74
A16C A41G	0.63
A16C A41U	0.97
A16G	1.01
A16C	0.97
C15G G42C	0.08
C15G G42U	0.05
C15G G42A	0.12
A16C G23U	0.06
A16C G23C	0.04
A16C G23A	0.14
A16C G13C	0.04
A16C G13U	0.04
A16C G13A	0.08
A16G A36G	1.01
A16G A36C	0.86
A16G A36U	1.06
C15U U12C	0.06
C15U U12G	0.1
C15U U12A	0.11
A16G C9G	0.92
A16G C9U	0.84

Variant	self-cleavage
A16G C9A	0.59
C15G G50A	0.3
C15G G50U	0.26
C15G G50C	0.14
A16G A29G	0.39
A16G A29C	0.08
A16G A29U	0.27
A16C G30U	0.04
A16C G30A	0.04
A16C G30C	0.05
C15G G49A	0.07
C15G G49U	0.06
C15G G49C	0.05
A16C C27G	0.06
A16C C27A	0.13
A16C C27U	0.1
A16C G42C	0.11
A16C G42U	0.52
A16C G42A	0.6
A16G C11A	0.85
A16G C11U	0.95
A16G C11G	0.65
